This note sets out measurements from ChEMBL document CHEMBL1147665, “Design, synthesis, and biological evaluation of 4-alkyliden-beta lactams: new products with promising antibiotic activity against resistant bacteria” (J Med Chem, 2006).

≈ marks a conversion by molar mass, not a printed value.

Assay type in all cases: functional
In one assay the test system is Haemophilus influenzae. As to the kind of experiment: Antibacterial activity against Haemophilus influenzae. The gist of the method:
(§1)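 Broth microdilution MIC per CLSI guidelines in Mueller-Hinton broth: serial 2-fold dilutions, inoculum 5 × 10⁵ CFU/mL in equal volume, 35 °C for 16-20 h. MIC = lowest concentration with no visible turbidity. Recent clinical isolates (43 total, Gram-positive and Gram-negative); values given as MIC ranges, MIC₅₀ and MIC₉₀ per species.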

For assay [1], the system named is Staphylococcus aureus. As to the kind of experiment: Antibacterial activity against methicillin-susceptible Staphylococcus aureus. The gist of the method: as §1
For another assay, the system named is Streptococcus pyogenes. As to the kind of experiment: Antibacterial activity against Streptococcus pyogenes. The gist of the method:
as §1

In assay [2] the test system is Staphylococcus aureus. As to the kind of experiment: Antibacterial activity against methicillin-resistant Staphylococcus aureus. In outline:
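Clinical isolates (3 MRSA in a 43-strain panel). Broth microdilution per CLSI, serial 2-fold dilutions in Mueller-Hinton broth, inoculum 5 × 10⁵ CFU/mL, 35 °C for 16-20 h. MIC = lowest concentration with no visible turbidity; reported as MIC range, MIC₅₀ and MIC₉₀ across isolates.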

Another assay has as its system Streptococcus pneumoniae. Description: Antibacterial activity against Streptococcus pneumoniae. In outline:
as §1

Assay [3] concerns Staphylococcus epidermidis. Description: Antibacterial activity against Staphylococcus epidermidis. In outline:
as §1

Another assay has as its system Enterococcus. As to the kind of experiment: Antibacterial activity against Enterococcus spp. The gist of the method:
as §1

With `CO/N=C(\C(=O)N[C@@H]1C(=O)N2C(C(=O)O)=C(CSc3nc(=O)c(O)nn3C)CS[C@H]12)c1csc(N)n1` [CEFTRIAXONE], the MIC50 is less than 0.06 µg/mL in the assay with Haemophilus influenzae; 2 µg/mL (≈ 3.61 µM) against Staphylococcus aureus [1]; less than 0.06 µg/mL in the assay with Streptococcus pyogenes; more than 128 µg/mL against Staphylococcus aureus [2]; 0.12 µg/mL (≈ 0.216 µM) in the assay with Streptococcus pneumoniae; 8 µg/mL (≈ 14.4 µM) in assay [3]. Further, the MIC50 against Enterococcus was more than 128 µg/mL. Moreover, the MIC90 was 0.12 µg/mL (≈ 0.216 µM) in the assay on Haemophilus influenzae; 2 µg/mL (≈ 3.61 µM) against Staphylococcus aureus [1]; less than 0.06 µg/mL in the assay on Streptococcus pyogenes; more than 128 µg/mL with Staphylococcus aureus [2]; 2 µg/mL (≈ 3.61 µM) in the assay with Streptococcus pneumoniae; 32 µg/mL (≈ 57.7 µM) in assay [3]. The compound also returned an MIC90 against Enterococcus of more than 128 µg/mL.
Take `CCOC(=O)/C=C1\NC(=O)[C@@H]1[C@@H](C)OC(=O)c1ccccc1`: the MIC50 (against Haemophilus influenzae; against Staphylococcus aureus [1]; with Streptococcus pyogenes; in the assay on Streptococcus pneumoniae; in assay [3]; in the assay with Enterococcus) was more than 128 µg/mL each time. Further, the MIC90 (against Haemophilus influenzae; in the assay with Staphylococcus aureus [1]; in the assay on Streptococcus pyogenes; in the assay with Streptococcus pneumoniae; in assay [3]; in the assay with Enterococcus) was more than 128 µg/mL each time.
As to `C[C@@H](O[Si](C)(C)C(C)(C)C)[C@H]1C(=O)N/C1=C\C(=O)Oc1cc(O)cc(O)c1`, the MIC50 in the assay with Staphylococcus aureus [1] was found to be 32 µg/mL (≈ 81.3 µM); against Streptococcus pyogenes it was 16 µg/mL (≈ 40.7 µM); against Staphylococcus aureus [2], 32 µg/mL (≈ 81.3 µM); in the assay on Streptococcus pneumoniae, 16 µg/mL (≈ 40.7 µM); in assay [3], 32 µg/mL (≈ 81.3 µM); against Enterococcus, 64 µg/mL (≈ 163 µM). Besides, the MIC90 against Staphylococcus aureus [1] came to 32 µg/mL (≈ 81.3 µM); against Streptococcus pyogenes, 16 µg/mL (≈ 40.7 µM); in the assay on Staphylococcus aureus [2], 64 µg/mL (≈ 163 µM); against Streptococcus pneumoniae, 16 µg/mL (≈ 40.7 µM); in assay [3] it was 64 µg/mL (≈ 163 µM); in the assay with Enterococcus, 64 µg/mL (≈ 163 µM).
Regarding `CCOC(=O)/C=C1\NC(=O)[C@@H]1[C@@H](C)OC(=O)c1cc(OCc2ccccc2)c(OCc2ccccc2)c(OCc2ccccc2)c1`, the MIC50 (against Haemophilus influenzae; against Staphylococcus aureus [1]; with Streptococcus pyogenes; in the assay on Streptococcus pneumoniae; in assay [3]; against Enterococcus) was more than 128 µg/mL throughout. For the same compound, the MIC90 (in the assay with Haemophilus influenzae; with Staphylococcus aureus [1]; with Streptococcus pyogenes; with Streptococcus pneumoniae; in assay [3]; against Enterococcus) was more than 128 µg/mL throughout.
`C[C@@H](O[Si](C)(C)C(C)(C)C)[C@H]1C(=O)N/C1=C\C(=O)OCc1ccccc1`: the MIC50 in the assay with Haemophilus influenzae was 128 µg/mL (≈ 341 µM); with Staphylococcus aureus [1], more than 128 µg/mL; against Streptococcus pyogenes it was 128 µg/mL (≈ 341 µM); against Streptococcus pneumoniae, 128 µg/mL (≈ 341 µM); in assay [3], more than 128 µg/mL; in the assay with Enterococcus, more than 128 µg/mL. Besides, the MIC90 in the assay on Haemophilus influenzae was more than 128 µg/mL; in the assay with Staphylococcus aureus [1], more than 128 µg/mL; against Streptococcus pyogenes, more than 128 µg/mL; against Streptococcus pneumoniae it was 128 µg/mL (≈ 341 µM); in assay [3], more than 128 µg/mL; in the assay on Enterococcus, more than 128 µg/mL.
Take `CCOC(=O)/C=C1\NC(=O)[C@@H]1[C@@H](C)OC(=O)c1cc(OCc2ccccc2)c(O)c(OCc2ccccc2)c1`: the MIC50 is 128 µg/mL (≈ 241 µM) in the assay with Haemophilus influenzae; more than 128 µg/mL in the assay with Staphylococcus aureus [1]; more than 128 µg/mL in the assay on Streptococcus pyogenes; more than 128 µg/mL in the assay on Streptococcus pneumoniae; more than 128 µg/mL in assay [3]; more than 128 µg/mL against Enterococcus. The MIC90 in the assay with Haemophilus influenzae was 128 µg/mL (≈ 241 µM); in the assay on Staphylococcus aureus [1], more than 128 µg/mL; in the assay on Streptococcus pyogenes, more than 128 µg/mL; in the assay with Streptococcus pneumoniae, more than 128 µg/mL; in assay [3], more than 128 µg/mL; against Enterococcus, more than 128 µg/mL.
Consider `CCOC(=O)C[C@H]1NC(=O)[C@@H]1[C@@H](C)O[Si](C)(C)C(C)(C)C`, for which the MIC50 against Haemophilus influenzae was 128 µg/mL (≈ 406 µM); with Staphylococcus aureus [1], more than 128 µg/mL; with Streptococcus pyogenes, more than 128 µg/mL; against Streptococcus pneumoniae, more than 128 µg/mL; in assay [3], more than 128 µg/mL; with Enterococcus it was more than 128 µg/mL. The MIC90 (against Haemophilus influenzae; against Staphylococcus aureus [1]; in the assay with Streptococcus pyogenes; in the assay with Streptococcus pneumoniae; in assay [3]; against Enterococcus) was more than 128 µg/mL each time.
On to `COc1cc(C(=O)O[C@H](C)[C@H]2C(=O)N/C2=C\C(=O)O)cc(OC)c1OC`, for which the MIC50 was 128 µg/mL (≈ 350 µM) against Haemophilus influenzae; more than 128 µg/mL in the assay with Staphylococcus aureus [1]; more than 128 µg/mL with Streptococcus pyogenes; 128 µg/mL (≈ 350 µM) against Streptococcus pneumoniae; more than 128 µg/mL in assay [3]; more than 128 µg/mL in the assay on Enterococcus. For the same compound, the MIC90 in the assay with Haemophilus influenzae was 128 µg/mL (≈ 350 µM); against Staphylococcus aureus [1], more than 128 µg/mL; against Streptococcus pyogenes, more than 128 µg/mL; with Streptococcus pneumoniae, 128 µg/mL (≈ 350 µM); in assay [3], more than 128 µg/mL; in the assay with Enterococcus, more than 128 µg/mL.
